Measurements: publication PMC6001286 (Advanced biosystems, 2017)
Starred links: 1 amine or outer side, 2 acyl side, 3 side chain; linkers in the order of their positions; H or OH if unused. Positions of bridges follow the written chain, without caps; N, C: chain ends. Non-standard residues stand in square brackets, D forms with d. Primed or numbered codes have the meaning given here. *: point of attachment. PEG2′ = PEG2 (Ebes) spacer between FITC and the peptide N-terminus, O=C(CCC(=O)[*:2])NCCOCCOCCN[*:1]; FITC = O=C1OC2(c3ccc(O)cc3Oc3cc(O)ccc32)c2ccc(NC(=S)*)cc21; Phe(3,5-F2) = N[C@@H](Cc1cc(F)cc(F)c1)C(=O)O; Hyp = O=C(O)[C@@H]1C[C@@H](O)CN1

Experiments:
[1] = test system: Jurkat tumor cells; experiment: flow cytometry binding to Jurkat cells; format: cell-based, human; details: α4β1-expressing; data not shown
In short: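 Jurkat cells were grown in RPMI 1640 with 10% FBS and penicillin/streptomycin (37°C, 5% CO2). Cells were incubated 30 min in 3% FBS/PBS with FITC-PEG-labeled peptide or scrambled analogue at 1 μM; anti-α3-FITC was used at 1 μg per million cells. Cells were washed thrice and resuspended in 3% FBS with 1% sodium azide. Three replicates, ≥10,000 gated cells each.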

[2] = on-bead flow cytometry binding to Jurkat exosomes; parameters: species or system human; details: α4β1-expressing, data not shown
In short: (§1)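 Exosomes were isolated by ultracentrifugation: Jurkat EV-depleted culture supernatant, or whole plasma from three healthy donors. Spins were 300 × g, 2,000 × g and 10,000 × g, then twice 100,000 × g for 2 hr at 4°C. Exosomes (10 μg protein) were labeled overnight with FITC-PEG peptide or scrambled analogue (1 μL of 5 mM). Free peptide was removed by 3000 Da spin column. Samples were adsorbed to 3.9 μm aldehyde/sulfate latex beads for flow cytometry. Triplicates, ≥10,000 beads each.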

[3] = on-bead flow cytometry binding to healthy plasma exosomes; parameters: species or system human; details: exosomes isolated by ultracentrifugation
In short: as §1

scr-LXY30-Fl: scr-LXY30 labeled with fluorescein isothiocyanate dye via PEG2 spacer at the peptide N-terminus ({FITC-PEG2′}-[dC]G[dD][Hyp][Phe(3,5-F2)]GN[dC]R-NH2; disulfide 1-8)
binding to Jurkat cells [1]: minimal extent
binding to Jurkat exosomes [2]: minimal extent
binding to healthy human plasma exosomes [3]: did not exhibit significant binding

[cGd-Hyp-Phe(3,5-diF)-G-NcR] (disulfide) [scr-LXY30]
binding to healthy human plasma exosomes [3]: limited binding
